The record followed here is ChEMBL document CHEMBL1153949, “Design, synthesis, and structure-activity relationship of substrate competitive, selective, and in vivo active triazole and thiadiazole inhibitors of the c-Jun N-terminal kinase” (J Med Chem, 2009).

Data set [1] is described as follows: Displacement of biotin-labeled pep-JIP11 from JNK by DELFIA assay.
Data set [2] is described as follows: Displacement of biotin-labeled pep-JIP11 from JNK at 100 uM by DELFIA assay. The method in brief: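 GST-JNK added at 10 nM final with Eu-anti-GST antibody (1.9 nM) and compound in DMSO. Incubated 1 hr at 0 °C, washed 5 times, enhancement solution added, and Eu fluorescence read after 10 min (ex 340, em 615 nm). Controls: unlabeled peptide and no-compound blanks.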

Data set [3] is described as follows: Selectivity for JNK over p38 alpha.
Data set [4] concerns the target Mitogen-activated protein kinase 14 (Homo sapiens, UniProt Q16539). The experiment in a line: Inhibition of p38alpha.
Data set [5] addresses RAC-alpha serine/threonine-protein kinase (Homo sapiens) (UniProt P31749). Kind of data set: Inhibition of AKT1 at 100 uM.
The target of a further data set is Furin (Homo sapiens, UniProt P09958). Kind of data set: Inhibition of furin.
A short description of data set [6]: Inhibition of lethal factor.
A short description of data set [7]: Inhibition of TNF-alpha-stimulated JNK phosphorylation expressed in HeLa cells by time-resolved FRET assay. The class given is cell-based. The method in brief:
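HeLa cells stably expressing GFP-c-Jun(1–79), seeded at 10000/well in phenol red-free Opti-MEM with 1% charcoal/dextran-treated FBS, incubated overnight. Compound pretreatment 60 min, then TNF-α 2 ng/ml for 30 min. Cells lysed in buffer containing 2 nM Tb-anti-phospho-c-Jun (Ser73) antibody and equilibrated 1 hr at room temperature. TR-FRET read at 520/490 nm; EC50 taken from the concentration series.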

For a further data set, the system named is Mus musculus. Kind of data set: Enhancement of insulin insensitivity in BKS.Cg-+Lepr'db/-+Lepr'db/OlaHsd db/db mouse model assessed as reduction in blood glucose levels at 25 mg/kg, ip administered 30 mins before insulin injection. The class given is functional, organism-based. Also noted: dose 25 mg/kg. The method in brief:
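Male db/db mice, 11 weeks old, randomized by blood glucose and fasted 6 h. Compound given at 25 mg/kg i.p., then bovine insulin 0.75 mg/kg i.p. 30 min later. Blood glucose read from tail snips with a hand-held meter at set time points; food returned at 3 h. n=6; means ± S.D.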

The nature of data set [8]: Metabolic stability in rat liver microsomes at 4 uM. The class given is ADME, Microsome. A general note: Liver microsomes are a subcellular fraction often used to study metabolism.
Data set [9] in a line: Inhibition of JNK at 100 uM by time-resolved FRET assay. The essentials:
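LanthaScreen TR-FRET kinase assay. JNK 35 ng/mL with ATF2 substrate 400 nM and ATP 200 μM in 50 mM HEPES pH 7.5, 10 mM MgCl2, 1 mM EGTA, 0.01% Brij-35, with compound. Reaction ran 1 hr at room temperature. Terbium-labeled antibody plus EDTA added, incubated another hour, and read as the 520/495 nm emission ratio.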

The source made the active and inactive calls. The rule behind the calls is not given here.

Chain of Furin (P09958 whole entry): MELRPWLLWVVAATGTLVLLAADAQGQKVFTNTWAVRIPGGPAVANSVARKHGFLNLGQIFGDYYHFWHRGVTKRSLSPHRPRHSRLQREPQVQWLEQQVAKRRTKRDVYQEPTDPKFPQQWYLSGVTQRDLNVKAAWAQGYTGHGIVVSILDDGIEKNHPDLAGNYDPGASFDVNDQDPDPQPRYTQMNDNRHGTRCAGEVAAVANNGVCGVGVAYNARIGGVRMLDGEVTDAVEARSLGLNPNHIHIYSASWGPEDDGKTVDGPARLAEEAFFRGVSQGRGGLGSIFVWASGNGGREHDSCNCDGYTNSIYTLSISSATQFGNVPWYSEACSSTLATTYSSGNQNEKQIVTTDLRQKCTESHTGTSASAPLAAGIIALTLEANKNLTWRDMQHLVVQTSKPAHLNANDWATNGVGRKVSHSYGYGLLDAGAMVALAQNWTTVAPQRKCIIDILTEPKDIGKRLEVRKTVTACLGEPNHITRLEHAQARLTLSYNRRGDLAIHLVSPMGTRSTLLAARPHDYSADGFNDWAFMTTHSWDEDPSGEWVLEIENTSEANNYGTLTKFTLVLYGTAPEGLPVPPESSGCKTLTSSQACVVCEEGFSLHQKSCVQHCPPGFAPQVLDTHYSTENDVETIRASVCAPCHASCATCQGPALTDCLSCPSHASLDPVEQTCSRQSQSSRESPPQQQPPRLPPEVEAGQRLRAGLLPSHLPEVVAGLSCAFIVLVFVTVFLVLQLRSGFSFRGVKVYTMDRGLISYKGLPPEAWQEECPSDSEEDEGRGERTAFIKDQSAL
Chain of RAC-alpha serine/threonine-protein kinase (Homo sapiens) (P31749 whole entry): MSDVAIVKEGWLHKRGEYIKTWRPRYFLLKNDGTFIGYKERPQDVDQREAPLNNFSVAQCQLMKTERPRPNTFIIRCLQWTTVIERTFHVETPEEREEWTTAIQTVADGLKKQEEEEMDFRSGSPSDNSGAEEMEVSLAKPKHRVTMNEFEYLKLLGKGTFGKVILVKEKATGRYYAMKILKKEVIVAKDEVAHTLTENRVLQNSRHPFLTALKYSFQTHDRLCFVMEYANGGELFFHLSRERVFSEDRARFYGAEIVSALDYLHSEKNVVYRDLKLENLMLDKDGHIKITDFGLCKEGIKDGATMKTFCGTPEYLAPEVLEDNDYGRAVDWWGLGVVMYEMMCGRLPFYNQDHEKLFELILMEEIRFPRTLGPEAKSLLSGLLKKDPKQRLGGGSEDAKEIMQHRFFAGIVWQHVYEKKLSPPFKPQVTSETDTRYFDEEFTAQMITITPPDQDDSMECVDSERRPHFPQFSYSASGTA
Chain of Mitogen-activated protein kinase 14 (Q16539 whole entry): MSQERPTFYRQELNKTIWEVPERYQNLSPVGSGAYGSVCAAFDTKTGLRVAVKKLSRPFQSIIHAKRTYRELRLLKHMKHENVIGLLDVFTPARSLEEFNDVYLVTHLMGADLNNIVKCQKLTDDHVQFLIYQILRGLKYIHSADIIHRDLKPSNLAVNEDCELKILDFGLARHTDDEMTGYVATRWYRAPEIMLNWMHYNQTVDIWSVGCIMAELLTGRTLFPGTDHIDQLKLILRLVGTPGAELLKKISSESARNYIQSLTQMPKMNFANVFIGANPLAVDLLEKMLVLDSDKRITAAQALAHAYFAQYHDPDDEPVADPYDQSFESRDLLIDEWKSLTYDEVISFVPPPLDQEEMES

For `Nc1nnc(SCc2ccc(F)cc2)s1`, in [1], the IC50 (as a rule, the concentration that inhibits the measured activity by half) is greater than 1 µM.
Turning to `O=[N+]([O-])c1cccc(CSc2nnc(SCc3cccc([N+](=O)[O-])c3)s2)c1`, the inhibition (usually the share of the control response that was lost under treatment) in [2] is “inactive”.
For the compound `Nc1nnc(Sc2ncc([N+](=O)[O-])s2)s1`, in data set [3], the Ratio IC50 amounted to 142. Besides, the Activity entry in [1] was “Dose-dependent effect”. Also, the results for the IC50 (in data set [4]; against Furin; in data set [6]) were greater than 100 µM, greater than 50 µM and greater than 100 µM, respectively. Also, in [5], the inhibition is 11%. For the same compound, in [7], it took 6.23 µM to reach a half-maximal effect (EC50). For the same compound, the outcome in the data set with Mus musculus was Active. Besides, the half-life (as a rule, the time in which the quantity being followed falls by half) at 4 µM in [8] was 27 min.
As for `Cn1cccc1-c1nnc(Sc2ncc([N+](=O)[O-])s2)n1-c1ccc(Cl)cc1Cl`, the results for the IC50 (in data set [4]; at Furin; in [6]) were greater than 100 µM, greater than 50 µM and greater than 100 µM, respectively. In data set [5], this compound yielded an inhibition of 14%.
Regarding `O=C(Nc1nnc(Sc2ncc([N+](=O)[O-])s2)s1)c1ccc(F)cc1`, the inhibition entry in data set [2] was “inactive”.
On to `O=[N+]([O-])c1ccc(Sc2nnc(O)n2-c2ccccc2)s1`, for which the inhibition in [2] turned out to be 55%; in data set [9], 22%.
As for `O=[N+]([O-])c1ccc(-n2c(O)nnc2Sc2ncc([N+](=O)[O-])s2)cc1`, in data set [5], the inhibition is 20%. The same compound yielded an IC50 in data set [6] greater than 100 µM.
On to `CCSc1nnc(O)n1-c1ccccc1`, for which the inhibition result in [2] is “inactive”. The compound further registered an inhibition in [9] of 16%.
For the compound `O=[N+]([O-])c1ccc(CSc2nnc(SCc3ccc([N+](=O)[O-])cc3)s2)cc1`, the inhibition result in data set [2] was “inactive”.
Take `c1ccc(CSc2nnc(SCc3ccccc3)s2)cc1`: the inhibition entry in data set [2] is “inactive”.
The same measure, in the same setting: then `O=[N+]([O-])c1cnc(Sc2nnc(O)n2-c2ccc(F)c(F)c2)s1`, with 73%.
With `O=[N+]([O-])c1cnc(Sc2nnc(Sc3ncc([N+](=O)[O-])s3)s2)s1`, the IC50 in data set [4] was greater than 100 µM; at Furin, greater than 50 µM; in [6], greater than 100 µM. This compound came in with an inhibition in data set [5] of 27%.
As for `O=c1[nH]nc(Sc2ncc([N+](=O)[O-])s2)n1-c1ccc([N+](=O)[O-])cc1`, the figures for the IC50 (in data set [4]; against Furin) were greater than 100 µM and greater than 50 µM, respectively.
For `Fc1ccc(CSc2nnc(SCc3ccc(F)cc3)s2)cc1`, the inhibition entry in [2] was “inactive”.
As to `Oc1nnc(SCc2ccccc2)n1-c1ccc2c(c1)OCCO2`, the inhibition result in [2] is “inactive”. In [9], this compound displayed an inhibition of 2%.
As to `COc1ccc(CSc2nnc(SCc3ccc(OC)cc3)s2)cc1`, in data set [2], the inhibition entry was “inactive”.
`O=[N+]([O-])c1cnc(Sc2nnc(O)n2-c2ccc3c(c2)OCCO3)s1` gave an IC50 in data set [1] of 0.108 µM.
For the compound `CCCCSc1nnc(O)n1-c1ccccc1`, in [2], the inhibition entry was “inactive”. Besides, in [9], the inhibition is 25%.
